Assay results from paper PMC10230635 (Chinese Herbal Medicines, 2022).

Assays:
α-Mannosidase (α-Man) [1] = target: T1, α-Mannosidase (α-Man) (Canavalia ensiformis, UniProt C0HJB3); test: SPR interaction analysis between compounds and immobilised α-Man; type: binding, Canavalia ensiformis (Jack bean); conditions: for Kd: KD (equilibrium dissociation constant), kinetic analysis, SPR, 25 °C, 1:1 Langmuir binding model; for kon: read-out: ka (association rate constant); for koff: read-out: kd (dissociation rate constant)
T1 sequence (C0HJB3 1-562 limits assumed): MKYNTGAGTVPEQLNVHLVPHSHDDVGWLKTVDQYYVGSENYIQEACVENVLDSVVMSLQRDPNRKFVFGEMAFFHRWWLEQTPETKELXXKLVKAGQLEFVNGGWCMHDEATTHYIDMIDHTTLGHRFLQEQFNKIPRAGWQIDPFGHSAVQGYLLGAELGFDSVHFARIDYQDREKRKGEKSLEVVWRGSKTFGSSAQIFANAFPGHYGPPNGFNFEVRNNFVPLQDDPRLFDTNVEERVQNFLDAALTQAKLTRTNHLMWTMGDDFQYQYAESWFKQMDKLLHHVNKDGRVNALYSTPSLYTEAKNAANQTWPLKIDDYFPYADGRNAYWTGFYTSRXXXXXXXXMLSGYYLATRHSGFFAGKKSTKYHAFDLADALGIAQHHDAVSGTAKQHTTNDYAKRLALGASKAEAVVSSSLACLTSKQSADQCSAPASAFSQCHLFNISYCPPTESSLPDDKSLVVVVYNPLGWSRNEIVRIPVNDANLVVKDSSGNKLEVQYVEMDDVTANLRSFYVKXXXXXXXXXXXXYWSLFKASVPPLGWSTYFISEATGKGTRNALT
T1 sequence (C0HJB3 563-981 partner limits assumed): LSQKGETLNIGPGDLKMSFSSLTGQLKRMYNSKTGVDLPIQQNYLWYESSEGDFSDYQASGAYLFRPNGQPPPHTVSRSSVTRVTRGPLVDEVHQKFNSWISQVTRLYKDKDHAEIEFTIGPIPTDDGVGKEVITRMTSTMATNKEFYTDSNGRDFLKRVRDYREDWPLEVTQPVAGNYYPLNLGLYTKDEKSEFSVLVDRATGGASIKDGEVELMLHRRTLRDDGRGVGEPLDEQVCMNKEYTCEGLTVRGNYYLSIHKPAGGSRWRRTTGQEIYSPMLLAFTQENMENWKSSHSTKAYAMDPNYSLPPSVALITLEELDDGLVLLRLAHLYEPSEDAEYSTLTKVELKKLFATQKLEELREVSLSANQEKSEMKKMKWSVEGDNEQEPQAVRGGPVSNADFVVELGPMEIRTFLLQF
Procedure, shortened: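 The α-Man chip was referenced against an enzyme-free channel. Each test compound was run at six concentrations in a twofold series, injected in parallel at 25 μL/min and 25 °C, with 12 min association and 20 min dissociation. A 4.0–6.0% DMSO calibration curve was applied. Runs were done in triplicate. ka, kd and KD came from a global 1:1 Langmuir fit; equilibrium constants came from steady-state analysis.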

[2] = system: human hepatoma cancer cell line (HepG2); test: cells; type: cell-based; conditions: HepG2, 72 h, read-out: IC50, anti-proliferative activity
[3] = system: mouse fibroblast cells (L929); test: CCK-8 toxicity on normal cells, L929; type: cell-based; conditions: L929, under the condition of keeping 90% cell viability
[4] = system: human lung cancer cell line (HCC827); test: cells; type: cell-based; conditions: HCC827, 72 h, read-out: IC50, anti-proliferative activity
[5] = system: human breast cancer cell line (MCF7); test: cells; type: cell-based; conditions: MCF7, 72 h, read-out: IC50, anti-proliferative activity
α-Mannosidase (α-Man) [6] = target: T1, α-Mannosidase (α-Man); test: SPR bioactivity assessment: binding ability; parameters: species or system Canavalia ensiformis (Jack bean); conditions: swainsonine standard solution, PBST running buffer
Procedure, shortened: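 Jack bean α-Man was amine-coupled onto the GLH chip binding channel after sulfo-NHS/EDC activation. Coupling was at 20 μg/mL in 10 mmol/L sodium acetate, pH 4, at 25 μL/min for 360 s, followed by ethanolamine blocking. A reference channel was activated and blocked without enzyme. A positive-control inhibitor standard was injected, with PBST (10 mmol/L Na3PO4, 150 mmol/L NaCl, 0.005% Tween 20, pH 7.4) as the blank. The response was followed during association.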

Kd (α-Mannosidase (α-Man) [1]) [µM]	kon (α-Mannosidase (α-Man) [1]) [M⁻¹ s⁻¹]	koff (α-Mannosidase (α-Man) [1]) [s⁻¹]	Compound	IC50 [2] [µM]	safe dose [3] [µmol/L]	IC50 [4] [µM]	IC50 [5] [µM]	response signal during association (α-Mannosidase (α-Man) [6]) [RU]
1370	1.54	0.00211	O=Cc1ccc(O)cc1 [Compound 1, p-Hydroxybenzaldehyde]					
347	12	0.00418	COc1cc(C=O)cc(OC)c1O [Compound 2, 3,5-Dimethoxy-4-hydroxy-benzaldehyde]					
			COc1cc2ncnc(Nc3ccc(F)c(Cl)c3)c2cc1OCCCN1CCOCC1 [Gefitinib, reference compound]		40			
			O[C@H]1[C@H]2[C@H](O)CCCN2C[C@H]1O [swainsonine, Swainsonine]					20

Compound	Kd (α-Mannosidase (α-Man) [1]) [µM]	kon (α-Mannosidase (α-Man) [1]) [M⁻¹ s⁻¹]	koff (α-Mannosidase (α-Man) [1]) [s⁻¹]	IC50 [2] [µM]	safe dose [3] [µmol/L]	IC50 [4] [µM]	IC50 [5] [µM]	response signal during association (α-Mannosidase (α-Man) [6]) [RU]
O=c1c2ccccc2nc2n1CCC2 [Compound 3, Deoxyvasicinone]	47.3	73.3	0.00347	5.7	20	0.75	7.21	
